We go through 21 compounds from article PMC12415690 (RSC Advances, 2025).

The subject of experiment [1] is M. tuberculosis H37Rv strain (ATCC 27294). As to the kind of experiment: Antitubercular activity, microplate Alamar Blue assay. Type of experiment: cell-based. Conditions: Mycobacterium tuberculosis, ATCC27294|H37RV, read-out: MIC μM. A general note: Alamar Blue is a resazurin reagent that responds to reducing activity.
The subject of another experiment is S. aureus (ATCC 23235). As to the kind of experiment: Antibacterial zone of inhibition. In kind it is cell-based. Conditions: Staphylococcus aureus, ATCC23235, read-out: Zone of inhibition in mm, S. aureus (ATCC 23235). In short, it runs like this: (§1)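 Sterilised nutrient agar, […], was seeded with 18–24 h bacterial subcultures, mixed and poured into Petri dishes. Once the agar set, 6 mm wells were cut with a sterile cork borer and filled with test compound dissolved in DMSO at 100 μg mL−1. Plates were incubated at 37 °C for 24–48 h, and inhibition zones around each well were measured in mm. Ciprofloxacin was the reference standard.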

For a further experiment, the system named is B. subtilis (ATCC 6051). Kind of experiment: Antibacterial zone of inhibition. In kind it is cell-based, Bacillus subtilis. To be noted: 100 μg mL^−1; for zone of inhibition at 100 µg/mL: Bacillus subtilis, ATCC6051, read-out: Zone of inhibition in mm, B. subtilis (ATCC 6051), Gram positive; for Zone of inhibition in mm, B. subtilis (ATCC 6051): Gram positive. In short, it runs like this:
as §1

A further experiment has as its system E. coli (ATCC 25922). Kind of experiment: Antibacterial zone of inhibition. Type of experiment: cell-based. Conditions: Escherichia coli, ATCC25922, read-out: Zone of inhibition in mm, E. coli (ATCC 25922). The method in brief:
as §1

The test system of experiment [2] is P. aeruginosa (ATCC 27853). Kind of experiment: Antibacterial zone of inhibition. Type of experiment: cell-based. Conditions: Pseudomonas aeruginosa, ATCC27853, read-out: Zone of inhibition in mm, P. aeruginosa (ATCC 27853). In short, it runs like this: as §1
The subject of a further experiment is M.tb H37Rv. Conditions: M.tb H37Rv; cited from earlier work.

SMILES strings stand for the structures. Converted amounts (≈) assume the structure as drawn.

On to `CCOC(=O)/C=C1/SC(N/N=C/c2c(-c3ccc(C)cc3)nc3ncccn23)=NC1=O` [Compound K22, Ethyl(E)-2-(4-oxo-2-(2-((E)-(2-(p-tolyl)imidazo[1,2-a]pyrimidin-3-yl)methylene) hydrazineyl)thiazol-5(4H)-ylidene)acetate], for which, in experiment [1], the MIC (in general, the lowest concentration found to suppress growth) worked out at 28.8 µM (≈ 12.5 µg/mL). The zone of inhibition (in general, the size of the clear area around the sample on an inoculated plate) at 100 µg/mL with S. aureus (ATCC 23235) is 15 mm; in the experiment on B. subtilis (ATCC 6051), 15 to 20 mm; with E. coli (ATCC 25922) it was 24 mm; in experiment [2], 13 mm. For the same compound, in the experiment with B. subtilis (ATCC 6051), the “Zone of inhibition in mm, B. subtilis (ATCC 6051)” value (from here on “Zone of inhibition in mm”) is 15 mm.

Regarding `CCOC(=O)/C=C1/SC(N/N=C/c2c(-c3ccc(Br)cc3)nc3ncccn23)=NC1=O` [Compound K26, Ethyl(E)-2-(2-(2-((E)-(2-(4-bromophenyl)imidazo[1,2-a]pyrimidin-3-yl)methylene) hydrazineyl)-4-oxothiazol-5(4H)-ylidene)acetate], the MIC in experiment [1] stood at 50.2 µM (≈ 25.1 µg/mL). Moreover, the zone of inhibition at 100 µg/mL in the experiment on S. aureus (ATCC 23235) and in the experiment on B. subtilis (ATCC 6051) was 15 mm each time.

Turning to `CCOC(=O)/C=C1/SC(N/N=C/c2c(-c3ccc(Cl)cc3)nc3ncccn23)=NC1=O` [Compound K25, Ethyl(E)-2-(2-(2-((E)-(2-(4-chlorophenyl)imidazo[1,2-a]pyrimidin-3-yl)methylene) hydrazineyl)-4-oxothiazol-5(4H)-ylidene)acetate], the minimal inhibitory concentration (MIC) in experiment [1] was determined as 55 µM (≈ 25 µg/mL). Also, the zone of inhibition at 100 µg/mL is 21 mm in the experiment on S. aureus (ATCC 23235), 15 to 20 mm with B. subtilis (ATCC 6051), 21 mm in the experiment with E. coli (ATCC 25922) and 20 mm in experiment [2]. In the experiment with B. subtilis (ATCC 6051), the “Zone of inhibition in mm” value was determined as 20 mm.

For the compound `CC(=O)c1sc(N/N=C/c2c(-c3ccccc3)nc3ncccn23)nc1C` [Compound K21, (E)-1-(4-methyl-2-(2-((2-phenylimidazo[1,2-a]pyrimidin-3-yl)methylene)hydrazineyl)thiazol-5-yl)ethan-1-one], in experiment [1], the MIC was 33.2 µM (≈ 12.5 µg/mL). Moreover, the zone of inhibition at 100 µg/mL with S. aureus (ATCC 23235) was 19 mm; in the experiment on B. subtilis (ATCC 6051), 13 mm.

As for `CCOC(=O)c1sc(N/N=C/c2c(-c3ccc(Br)cc3)nc3ncccn23)nc1C` [Compound K5, Ethyl(E)-2-(2-((2-(4-bromophenyl)imidazo[1,2-a]pyrimidin-3-yl)methylene)hydrazineyl)-4-methylthiazole-5-carboxylate], the MIC in experiment [1] was 12.9 µM (≈ 6.27 µg/mL). The zone of inhibition at 100 µg/mL amounted to 11 mm in the experiment on S. aureus (ATCC 23235), 13 mm with B. subtilis (ATCC 6051), 14 mm in the experiment on E. coli (ATCC 25922) and 13 mm in experiment [2].

Turning to `[H]/N=C(/N)N[C@H]1[C@H](O)[C@@H](O)[C@H](O[C@@H]2O[C@@H](C)[C@](O)(C=O)[C@H]2O[C@@H]2O[C@@H](CO)[C@H](O)[C@@H](O)[C@@H]2NC)[C@@H](N/C(N)=N\[H])[C@@H]1O` [STM, streptomycin, reference compound], the MIC in experiment [1] was 10.7 µM (≈ 6.25 µg/mL).

On to `CC(=O)c1sc(N/N=C/c2c(-c3ccc(Cl)cc3)nc3ncccn23)nc1C` [Compound K18, (E)-1-(2-(2-((2-(4-chlorophenyl)imidazo[1,2-a]pyrimidin-3-yl)methylene)hydrazineyl)-4-methylthiazol-5-yl)ethan-1-one], for which, in experiment [1], the MIC worked out at 30.5 µM (≈ 12.5 µg/mL). Further, the zone of inhibition at 100 µg/mL is 18 mm with S. aureus (ATCC 23235), 15 to 20 mm in the experiment on B. subtilis (ATCC 6051), 15 mm in the experiment with E. coli (ATCC 25922) and 12 mm in experiment [2]. Moreover, in the experiment on B. subtilis (ATCC 6051), the “Zone of inhibition in mm” value was determined as 15 mm.

Regarding `CC(=O)c1sc(N/N=C/c2c(-c3ccc(Br)cc3)nc3ncccn23)nc1C` [Compound K19, (E)-1-(2-(2-((2-(4-bromophenyl)imidazo[1,2-a]pyrimidin-3-yl)methylene)hydrazineyl)-4-methylthiazol-5-yl)ethan-1-one], in experiment [1], the MIC was 13.8 µM (≈ 6.27 µg/mL). Besides, the zone of inhibition at 100 µg/mL turned out to be 12 mm with S. aureus (ATCC 23235), 12 mm with B. subtilis (ATCC 6051) and 20 mm in experiment [2].

On to `CCOC(=O)c1cnc(N/N=C/c2c(-c3ccccc3)nc3ncccn23)s1` [Compound K14, Ethyl(E)-2-(2-((2-phenylimidazo[1,2-a]pyrimidin-3-yl)methylene)hydrazineyl)thiazole-5-carboxylate], for which the MIC in experiment [1] was determined as 31.9 µM (≈ 12.5 µg/mL). Moreover, the zone of inhibition at 100 µg/mL in the experiment on S. aureus (ATCC 23235) was determined as 15 mm; in the experiment on B. subtilis (ATCC 6051) it was 14 mm; with E. coli (ATCC 25922), 12 mm; in experiment [2], 15 mm.

Consider `CCOC(=O)/C=C1/SC(N/N=C/c2c(-c3ccc(OC)cc3)nc3ncccn23)=NC1=O` [Compound K23, Ethyl(E)-2-(2-(2-((E)-(2-(4-methoxyphenyl)imidazo[1,2-a]pyrimidin-3-yl)methylene) hydrazineyl)-4-oxothiazol-5(4H)-ylidene)acetate], for which the MIC in experiment [1] turned out to be 111 µM (≈ 50 µg/mL). Further, the figures for the zone of inhibition at 100 µg/mL (in the experiment on S. aureus (ATCC 23235); in the experiment on E. coli (ATCC 25922); in experiment [2]) were 16 mm, 24 mm and 18 mm, respectively.

For the compound `CCOC(=O)c1cnc(N/N=C/c2c(-c3ccc(C)cc3)nc3ncccn23)s1` [Compound K8, Ethyl(E)-2-(2-((2-(p-tolyl)imidazo[1,2-a]pyrimidin-3-yl)methylene)hydrazineyl)thiazole-5-carboxylate], the MIC in experiment [1] was 7.68 µM (≈ 3.12 µg/mL). Moreover, the zone of inhibition at 100 µg/mL in the experiment on S. aureus (ATCC 23235) was found to be 12 mm; with E. coli (ATCC 25922), 17 mm; in experiment [2], 19 mm.

For the compound `COc1ccc(-c2nc3ncccn3c2/C=N/Nc2nc(C)c(C(C)=O)s2)cc1` [Compound K16, (E)-1-(2-(2-((2-(4-methoxyphenyl)imidazo[1,2-a]pyrimidin-3-yl)methylene)hydrazineyl)-4-methylthiazol-5-yl)ethan-1-one], the MIC in experiment [1] is 30.8 µM (≈ 12.5 µg/mL). Besides, the zone of inhibition at 100 µg/mL in the experiment with S. aureus (ATCC 23235) is 18 mm; in experiment [2], 11 mm.

Take `CC(=O)c1sc(N/N=C/c2c(-c3ccc(C#N)cc3)nc3ncccn23)nc1C` [Compound K20, (E)-4-(3-((2-(5-acetyl-4-methylthiazol-2-yl)hydrazineylidene)methyl)imidazo[1,2-a]pyrimidin-2-yl)benzonitrile]: in experiment [1], the MIC is 15.6 µM (≈ 6.25 µg/mL). Also, the zone of inhibition at 100 µg/mL in the experiment with S. aureus (ATCC 23235) was 17 mm; with B. subtilis (ATCC 6051), 15 to 20 mm; in the experiment with E. coli (ATCC 25922), 14 mm; in experiment [2] it was 12 mm. Further, the “Zone of inhibition in mm” value with B. subtilis (ATCC 6051) worked out at 15 mm.

`CCOC(=O)/C=C1/SC(N/N=C/c2c(-c3ccc(F)cc3)nc3ncccn23)=NC1=O` [Compound K24, Ethyl(E)-2-(2-(2-((E)-(2-(4-fluorophenyl)imidazo[1,2-a]pyrimidin-3-yl)methylene) hydrazineyl)-4-oxothiazol-5(4H)-ylidene)acetate]: the MIC in experiment [1] amounted to 28.5 µM (≈ 12.5 µg/mL).

As for `CCOC(=O)c1sc(N/N=C(\C)c2ccccn2)nc1C` [(E)-ethyl 4-methyl-(2-(1-(pyridin-2-yl)ethylidene)hydrazinyl)thiazole-5-carboxylate], the MIC in the experiment on M.tb H37Rv is 12.5 µM (≈ 3.8 µg/mL).

Turning to `CCOC(=O)c1sc(N/N=C/c2ccccc2O)nc1C` [(E)-ethyl 2-(2-(2-hydroxybenzylidene)hydrazinyl-4-methylthiazole-5-carboxylate], in the experiment with M.tb H37Rv, the MIC was 25 µM (≈ 7.63 µg/mL).

For the compound `NC(=O)c1cnccn1` [PZA, pyrazinamide, reference compound], in experiment [1], the MIC came out at 25.3 µM (≈ 3.12 µg/mL).

With `CC(=O)c1sc(N/N=C/c2c(-c3ccc(F)cc3)nc3ncccn23)nc1C` [Compound K17, (E)-1-(2-(2-((2-(4-fluorophenyl)imidazo[1,2-a]pyrimidin-3-yl)methylene)hydrazineyl)-4-methylthiazol-5-yl)ethan-1-one], the MIC in experiment [1] is 7.91 µM (≈ 3.12 µg/mL). Besides, the figures for the zone of inhibition at 100 µg/mL (in the experiment on S. aureus (ATCC 23235); in the experiment on B. subtilis (ATCC 6051); in experiment [2]) were 20 mm, 14 mm and 11 mm, respectively.

With `CCOC(=O)c1sc(N/N=C/c2c(-c3ccc(C#N)cc3)nc3ncccn23)nc1C` [Compound K6, Ethyl(E)-2-(2-((2-(4-cyanophenyl)imidazo[1,2-a]pyrimidin-3-yl)methylene)hydrazineyl)-4-methylthiazole-5-carboxylate], in experiment [1], the MIC is 29 µM (≈ 12.5 µg/mL). Moreover, the zone of inhibition at 100 µg/mL in the experiment with S. aureus (ATCC 23235) was 17 mm; with B. subtilis (ATCC 6051), 14 mm; in the experiment on E. coli (ATCC 25922), 10 mm; in experiment [2] it was 15 mm.

For `CCOC(=O)c1sc(N/N=C/c2c(-c3ccc(Cl)cc3)nc3ncccn23)nc1C` [Compound K4, Ethyl(E)-2-(2-((2-(4-chlorophenyl)imidazo[1,2-a]pyrimidin-3-yl)methylene)hydrazineyl)-4-methylthiazole-5-carboxylate], the MIC in experiment [1] was 14.2 µM (≈ 6.26 µg/mL). Moreover, the zone of inhibition at 100 µg/mL turned out to be 13 mm with S. aureus (ATCC 23235), 14 mm with B. subtilis (ATCC 6051), 20 mm in the experiment with E. coli (ATCC 25922) and 11 mm in experiment [2].

`CC(=O)c1sc(N/N=C/c2c(-c3ccc(C)cc3)nc3ncccn23)nc1C` [Compound K15, (E)-1-(4-methyl-2-(2-((2-(p-tolyl)imidazo[1,2-a]pyrimidin-3-yl)methylene)hydrazineyl)thiazol-5-yl)ethan-1-one]: in experiment [1], the minimum inhibitory concentration (MIC) is 32 µM (≈ 12.5 µg/mL). In addition, the zone of inhibition at 100 µg/mL in the experiment on S. aureus (ATCC 23235) amounted to 12 mm; in the experiment with B. subtilis (ATCC 6051), 13 mm; in the experiment with E. coli (ATCC 25922), 15 mm; in experiment [2], 14 mm.
